Laboratory results as given in ChEMBL document CHEMBL4251655 (Eur J Med Chem, 2018).

Experiments:
[1] = target: T1, Mitogen-activated protein kinase kinase kinase 5 (Homo sapiens, UniProt Q99683); assay: Inhibition of recombinant full length human GST-tagged ASK1 expressed in baculovirus expression system using STK3 peptide substrate preincubated for 15 mins followed by substrate addition measured after 90 mins in presence of 1 mM ATP by HTRF assay
T1 sequence (Q99683 whole entry): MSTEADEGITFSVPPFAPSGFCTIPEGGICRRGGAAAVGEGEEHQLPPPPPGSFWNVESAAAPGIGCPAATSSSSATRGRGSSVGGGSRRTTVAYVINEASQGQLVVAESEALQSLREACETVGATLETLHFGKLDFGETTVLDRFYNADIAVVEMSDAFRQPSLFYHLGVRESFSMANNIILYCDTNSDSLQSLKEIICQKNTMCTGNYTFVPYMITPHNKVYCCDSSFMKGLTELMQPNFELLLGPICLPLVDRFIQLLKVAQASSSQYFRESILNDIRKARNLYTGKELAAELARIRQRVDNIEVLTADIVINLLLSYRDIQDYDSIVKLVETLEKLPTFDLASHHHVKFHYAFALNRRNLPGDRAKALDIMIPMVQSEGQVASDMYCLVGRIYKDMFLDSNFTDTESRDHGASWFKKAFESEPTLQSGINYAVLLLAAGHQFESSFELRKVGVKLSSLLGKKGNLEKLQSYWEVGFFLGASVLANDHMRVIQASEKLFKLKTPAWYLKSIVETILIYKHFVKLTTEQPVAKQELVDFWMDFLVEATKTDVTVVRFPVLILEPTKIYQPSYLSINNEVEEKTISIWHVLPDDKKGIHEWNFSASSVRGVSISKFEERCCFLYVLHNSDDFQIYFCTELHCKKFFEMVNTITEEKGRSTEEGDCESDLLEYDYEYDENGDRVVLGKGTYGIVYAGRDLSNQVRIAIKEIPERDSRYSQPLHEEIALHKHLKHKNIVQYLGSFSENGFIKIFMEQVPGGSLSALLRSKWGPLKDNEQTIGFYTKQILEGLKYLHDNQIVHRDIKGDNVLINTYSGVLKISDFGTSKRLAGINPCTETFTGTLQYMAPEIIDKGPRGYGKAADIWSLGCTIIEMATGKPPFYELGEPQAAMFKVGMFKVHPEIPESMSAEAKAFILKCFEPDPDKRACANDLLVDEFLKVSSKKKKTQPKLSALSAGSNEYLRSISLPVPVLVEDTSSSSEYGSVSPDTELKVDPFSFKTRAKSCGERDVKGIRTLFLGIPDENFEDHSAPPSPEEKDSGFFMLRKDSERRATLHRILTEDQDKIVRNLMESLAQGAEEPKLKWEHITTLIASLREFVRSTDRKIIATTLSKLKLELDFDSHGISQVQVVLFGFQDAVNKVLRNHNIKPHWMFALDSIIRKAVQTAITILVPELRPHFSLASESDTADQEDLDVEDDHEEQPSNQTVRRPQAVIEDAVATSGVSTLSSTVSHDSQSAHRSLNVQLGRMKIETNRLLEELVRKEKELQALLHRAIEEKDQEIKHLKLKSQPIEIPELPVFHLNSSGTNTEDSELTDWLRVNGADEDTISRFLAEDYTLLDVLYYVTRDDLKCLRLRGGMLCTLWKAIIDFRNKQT
How it was run: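 Full-length recombinant human ASK1 (3 nM final) in kinase buffer with 5 mM MgCl2 and 1 mM DTT, preincubated with compound 15 min at 25 °C. Reaction started with ATP (1 mM) and STK3 peptide (1 µM final), run 90 min at room temperature, 2% DMSO. Stopped with EDTA detection mix, HTRF read after 2 h. Kiapp fitted by Morrison or competitive equation, converted to IC50 by Cheng-Prusoff using ATP Km 48 µM. Mean of at least two determinations.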

[2] = Lipophilicity, log D at pH 7.4 by shake flask method; conditions: buffer
[3] = target: T1, Mitogen-activated protein kinase kinase kinase 5; assay: Inhibition of recombinant full length human ASK1 expressed in HEK293/AP1-Luc cells assessed as reduction in p38 phosphorylation after 18 hrs by HTRF assay; type: cell-based
How it was run: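 HEK293/AP-1luc cells stably overexpressing wild-type human full-length ASK1 (constitutively active, no stimulus), seeded at 25K cells/well, held 8 h at 37 °C, then switched to Optimem with Geneticin. Compound dilution series added (final DMSO 0.5%) for 18 h at 37 °C, 5% CO2. Cells lysed 1 h at room temperature; phospho-p38 read by HTRF after overnight (18 h) detection. Mean of at least two determinations.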

[4] = Permeability of the compound in RRCK cells; type: ADME, cell-based, Canis lupus familiaris, MDCKII-LE; conditions: dog, MDCK; read-out: permeability

Compound | IC50 [1] | logD [2] | IC50 [3] | Papp [4]
CC(C)n1cnnc1-c1cccc(NC(=O)c2cccc(C(N)=O)c2)n1 | 580 nM |  |  | 
CC(C)n1cnnc1-c1cccc(NC(=O)c2cccc(-c3ncc[nH]3)c2)n1 | 170 nM | 2.4 |  | 

Stronger by IC50 [1], values ahead:

IC50 [1] | logD [2] | IC50 [3] | Papp [4] | Compound
0.32 nM | 2.2 | 41 nM | 5.6 ×10⁻⁶ cm/s | CCS(=O)(=O)Nc1ccc(OC)c(C(=O)Nc2cccc(-c3nncn3C(C)C)n2)c1
73 nM | 1.7 |  |  | CCS(=O)(=O)Nc1cccc(C(=O)Nc2cccc(-c3nncn3C(C)C)n2)c1
2.4 nM | 1.8 | 272 nM | 9.8 ×10⁻⁶ cm/s | CNC(=O)c1ccc(OC)c(C(=O)Nc2cccc(-c3nncn3C(C)C)n2)c1
